Laboratory results taken from ChEMBL document CHEMBL3407383, “Design, synthesis and biological profile of new inhibitors of multidrug resistance associated proteins carrying a polycyclic scaffold” (Eur J Med Chem, 2015).
Calls of active or inactive are those of the source. No cut-off for these calls is given here.

Experiments:
[1] = molecular target: T1, ATP-dependent translocase ABCB1 (Homo sapiens, UniProt P08183); assay: Reversal of human MDR1-mediated drug efflux in mouse L5178 cells using rhodamine 123 as substrate assessed as fluorescence activity ratio at 0.8 uM incubated for 10 mins prior to substrate addition measured after 20 mins by FACScan flow cytometry relative to control; format: cell-based; details: l5178, 20 min
Method in brief: (§1)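 L5178 MDR1-transfected and parental mouse lymphoma cells at 2 × 10^6/mL in serum-free McCoy's 5A. Preincubated with compound (0.4–40 µM) for 10 min at room temperature, then rhodamine-123 (5.2 µM final) added for 20 min at 37 °C; washed twice, resuspended in PBS, read by flow cytometry. Verapamil as positive control. R = (MDR treated/MDR control)/(parental treated/parental control).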

[2] = Cytotoxicity against human HL60R cells assessed as cell viability at 10 uM by MTT assay; format: cell-based
[3] = molecular target: T2, Multidrug resistance protein 1/Multidrug resistance associated protein 1 (Homo sapiens, UniProt P33527+P08183); assay: Inhibition of MDR1/MRP1 overexpressed in doxorubicin-resistant human HL60R cells assessed as DXR accumulation at 10 uM incubated for 2 hrs prior to DXR challenge measured after 2 hrs by fluorescence assay relative to control; format: cell-based
Method in brief: (§2)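 HL60 and HL60R cells (2.5 × 10^5 cells/mL) preincubated 2 h with compound, then 2 h with 10 µM DXR. Washed twice in cold PBS, resuspended at 1 × 10^6 cells/mL. Anthracycline fluorescence read immediately by flow cytometry (excitation 488 nm, emission 600 nm, log scale). Mean ± SD, ≥3 independent experiments; one-way ANOVA versus HL60R.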

[4] = molecular target: T1, ATP-dependent translocase ABCB1; assay: Reversal of human MDR1-mediated drug efflux in mouse L5178 cells using rhodamine 123 as substrate assessed as fluorescence activity ratio at 40 uM incubated for 10 mins prior to substrate addition measured after 20 mins by FACScan flow cytometry relative to control; format: cell-based; details: l5178, 20 min
[5] = Cytotoxicity against human HL60 cells assessed as cell viability at 10 uM by MTT assay; format: cell-based; details: hl-60, 10 µM
[6] = molecular target: T1, ATP-dependent translocase ABCB1; assay: Reversal of human MDR1-mediated drug efflux in mouse L5178 cells using rhodamine 123 as substrate assessed as fluorescence activity ratio at 4 uM incubated for 10 mins prior to substrate addition measured after 20 mins by FACScan flow cytometry relative to control; format: cell-based; details: l5178, 20 min
[7] = Cytotoxicity against human HL60R cells assessed as effect on cell cycle at 10 uM; format: cell-based
HL60R [8] = assay: Potentiation of doxorubicin-induced cell cycle arrest in human HL60R cells assessed as accumulation at G0/G1 phase at 10 uM after 24 hrs by propidium iodide staining-based flow cytometry; format: functional
Method in brief: (§3)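 HL60R cells treated with compound plus 10 µM DXR for 24 and 48 h. Fixed in 70% ice-cold ethanol at -20 °C overnight, stained with PI 5 µg/mL plus DNase-free RNase A 10 µg/mL in PBS, 30 min at 37 °C in the dark. PI red fluorescence acquired on a linear scale at 600 nm by flow cytometry.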

[9] = Lipophilicity, log P of the compound; format: physicochemical; details: octanol/water
[10] = Cytotoxicity against human HL60 cells assessed as effect on cell cycle at 10 uM; format: cell-based; details: hl-60, 10 µM
[11] = molecular target: T2, Multidrug resistance protein 1/Multidrug resistance associated protein 1; assay: Inhibition of MDR1/MRP1 overexpressed in doxorubicin-resistant human HL60R cells assessed as DXR accumulation at 0.4 uM incubated for 2 hrs prior to DXR challenge measured after 2 hrs by fluorescence assay relative to control; format: cell-based; method in brief: as §2
[12] = molecular target: T2, Multidrug resistance protein 1/Multidrug resistance associated protein 1; assay: Activity at human MDR1/MRP1 overexpressed in doxorubicin-resistant human HL60R cells assessed as ATP consumption at 10 uM after 2 hrs by luminescence assay (reference value: 6350 +/- 303 RLU); format: cell-based
Method in brief: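 HL60R cells at 2.5 × 10^5 cells/mL exposed to 10 µM compound (DMSO solution) for 2 h at 37 °C, 5% CO2; washed twice in cold PBS, resuspended at 1 × 10^6 cells/mL. 1 × 10^5 cells lysed in swab by 20 s agitation; ATP read by luciferase/d-luciferin bioluminescence on a luminometer.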

HL60R [13] = assay: Potentiation of doxorubicin-induced cytotoxicity in human HL60R cells at 10 uM incubated for 2 hrs prior to doxorubicin challenge measured after 24 to 48 hrs by trypan blue staining-based haemocytometry; format: functional, cell-based
Method in brief: (§4)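 HL60R cells seeded at 1.5 × 10^5 cells/mL; after 24 h, exposed to compound (10 µM) for 2 h, then 10 µM DXR added. Viable cells counted by Trypan Blue exclusion in a Bürker haemocytometer at 24 and 48 h. Mean ± SD, at least three independent experiments.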

[14] = molecular target: T1, ATP-dependent translocase ABCB1; assay: Reversal of human MDR1-mediated drug efflux in mouse L5178 cells using rhodamine 123 as substrate assessed as fluorescence activity ratio at 0.4 uM incubated for 10 mins prior to substrate addition measured after 20 mins by FACScan flow cytometry relative to control; format: cell-based; details: l5178, 20 min; method in brief: as §1
HL60R [15] = assay: Potentiation of doxorubicin-induced cell cycle arrest in human HL60R cells assessed as accumulation at G2/M phase at 10 uM after 24 hrs by propidium iodide staining-based flow cytometry; format: functional; method in brief: as §3
HL60R [16] = assay: Potentiation of doxorubicin-induced cytotoxicity in human HL60R cells at 10 uM incubated for 2 hrs prior to doxorubicin challenge measured after 24 hrs by trypan blue staining-based haemocytometry; format: functional, cell-based; method in brief: as §4
[17] = Cell cycle arrest in human HL60R cells assessed as accumulation at G2/M phase at 10 uM after 24 hrs by propidium iodide staining-based flow cytometry; format: functional; method in brief: as §3
[18] = Cell cycle arrest in human HL60R cells assessed as exit from mitosis at 10 uM after 24 hrs by propidium iodide staining-based flow cytometry; format: functional; method in brief: as §3
HL60R [19] = assay: Induction of apoptosis in human HL60R cells assessed as chromatin condensation at 10 uM after 48 hrs by […] staining-based fluorescence microscopy; format: functional, cell-based
Method in brief: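 HL60R cells co-treated 48 h with 10 µM compound plus 10 µM DXR. Cytospun onto slides (150 g, 5 min), PBS-washed, fixed in 4% paraformaldehyde, permeabilized with 0.5% Triton X-100 for 5 min at 4 °C, stained with Hoechst 0,1 mg/mL. Nuclear morphology examined by fluorescence microscopy.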

HL60R [20] = assay: Induction of apoptosis in human HL60R cells assessed as nuclear fragmentation at 10 uM after 48 hrs by […] staining-based fluorescence microscopy
HL60R [21] = assay: Potentiation of doxorubicin-induced cell cycle arrest in human HL60R cells assessed as exit from mitosis at 10 uM after 48 hrs by propidium iodide staining-based flow cytometry; format: functional; method in brief: as §3
HL60R [22] = assay: Potentiation of doxorubicin-induced cytotoxicity in human HL60R cells assessed as restart of cell growth at 10 uM incubated for 2 hrs prior to doxorubicin challenge measured after 24 hrs by trypan blue staining-based haemocytometry relative to control; format: functional; method in brief: as §4
HL60R [23] = assay: Potentiation of doxorubicin-induced cytotoxicity in human HL60R cells assessed as impairment of cell growth at 10 uM incubated for 2 hrs prior to doxorubicin challenge measured up to 24 hrs by trypan blue staining-based haemocytometry; format: functional; method in brief: as §4
[24] = molecular target: T1, ATP-dependent translocase ABCB1; assay: Reversal of human MDR1-mediated drug efflux in mouse L5178 cells using rhodamine 123 as substrate at 40 uM incubated for 10 mins prior to substrate addition by FACScan flow cytometry relative to verapamil; format: cell-based; details: l5178, 10 min; method in brief: as §1

T1 sequence (P08183 whole entry): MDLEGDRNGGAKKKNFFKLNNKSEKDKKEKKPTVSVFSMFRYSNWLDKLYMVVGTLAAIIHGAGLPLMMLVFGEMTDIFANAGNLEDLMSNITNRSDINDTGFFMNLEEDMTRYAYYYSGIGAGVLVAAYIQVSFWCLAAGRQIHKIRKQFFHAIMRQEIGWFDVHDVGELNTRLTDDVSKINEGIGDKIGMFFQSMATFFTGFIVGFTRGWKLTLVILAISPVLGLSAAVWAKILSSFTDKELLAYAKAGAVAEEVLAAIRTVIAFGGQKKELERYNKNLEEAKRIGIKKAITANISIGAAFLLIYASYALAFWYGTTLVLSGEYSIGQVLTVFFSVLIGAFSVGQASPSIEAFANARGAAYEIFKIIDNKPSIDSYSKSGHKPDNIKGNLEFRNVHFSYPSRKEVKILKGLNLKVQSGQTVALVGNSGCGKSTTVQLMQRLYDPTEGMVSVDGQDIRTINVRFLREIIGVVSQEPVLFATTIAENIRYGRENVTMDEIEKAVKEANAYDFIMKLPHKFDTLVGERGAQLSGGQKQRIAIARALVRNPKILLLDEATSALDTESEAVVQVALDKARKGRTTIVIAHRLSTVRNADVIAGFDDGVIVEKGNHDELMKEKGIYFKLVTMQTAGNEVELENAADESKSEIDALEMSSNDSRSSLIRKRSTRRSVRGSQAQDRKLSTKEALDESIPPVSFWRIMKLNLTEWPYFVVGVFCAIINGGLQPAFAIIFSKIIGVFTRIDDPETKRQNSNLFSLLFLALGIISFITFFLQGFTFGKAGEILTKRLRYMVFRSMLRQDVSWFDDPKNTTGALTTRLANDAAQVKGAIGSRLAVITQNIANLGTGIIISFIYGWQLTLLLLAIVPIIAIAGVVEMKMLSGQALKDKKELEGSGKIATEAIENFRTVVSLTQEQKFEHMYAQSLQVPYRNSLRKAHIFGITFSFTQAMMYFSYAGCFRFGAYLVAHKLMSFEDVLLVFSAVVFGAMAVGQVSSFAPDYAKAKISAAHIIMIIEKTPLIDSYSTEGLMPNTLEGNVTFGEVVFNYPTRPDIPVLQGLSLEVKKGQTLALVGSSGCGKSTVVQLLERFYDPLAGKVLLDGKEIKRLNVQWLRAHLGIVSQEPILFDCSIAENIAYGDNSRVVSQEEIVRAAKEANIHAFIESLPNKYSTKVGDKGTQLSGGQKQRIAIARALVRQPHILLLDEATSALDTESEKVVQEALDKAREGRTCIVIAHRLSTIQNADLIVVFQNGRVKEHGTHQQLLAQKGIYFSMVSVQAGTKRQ

Compound	inhibition (INH) [3]	Ratio [4]	Ratio [6]	logP [9]	inhibition (INH) [11]	RLU [12]	Activity [2]	Activity [5]	Activity [7]	Activity (HL60R [8])	Activity [10]	Activity (HL60R [13])	Activity (HL60R [15])	other results
COc1ccc(CCN(C)CC#CCN2C(=O)[C@@H]3[C@H]4c5ccccc5[C@H](c5ccccc54)[C@@H]3C2=O)cc1OC	–	–	–	–	Not Active	2612	Toxic	Toxic	Toxic	Active	Toxic	Active	–	–
O=C1[C@@H]2[C@H]3c4ccccc4[C@H](c4ccccc43)[C@@H]2C(=O)N1CC#CCN1CCC(n2c(=O)[nH]c3ccccc32)CC1	Not Active	44.6	6.39	2.54	Not Active	4363	Non-toxic	Non-toxic	Non-toxic	–	Non-toxic	–	Active	Activity (HL60R [16]): Active
COc1cccc2c1C(=O)c1c(O)c3c(c(O)c1C2=O)C[C@@](O)(C(=O)CO)C[C@@H]3O[C@H]1C[C@H](N)[C@H](O)[C@H](C)O1	–	–	–	–	–	–	–	–	–	–	–	–	–	Activity [17]: Active; Activity [18]: inactive; Activity (HL60R [19]): Active; Activity (HL60R [20]): Active
O=C1[C@@H]2[C@H]3c4ccccc4[C@H](c4ccccc43)[C@@H]2C(=O)N1CC#CCN1CCN(c2ccccc2)CC1	Not Active	11.52	7.56	2.54	Not Active	3650	Non-toxic	Non-toxic	Non-toxic	–	Non-toxic	–	Active	Activity (HL60R [21]): inactive; Activity (HL60R [22]): inactive; Ratio [24]: 2; Activity (HL60R [23]): Active
O=C1[C@@H]2[C@H]3c4ccccc4[C@H](c4ccccc43)[C@@H]2C(=O)N1CC#CCN1CCN(Cc2ccccc2)CC1	Active	85.46	54.832	2.54	Not Active	3957	Non-toxic	Non-toxic	Non-toxic	Active	Non-toxic	Active	–	Ratio [1]: 7.76; Ratio [24]: 15; Ratio [14]: 2.62

Now from value to compound, other results behind:

inhibition (INH) [3]	Ratio [4]	Ratio [6]	logP [9]	inhibition (INH) [11]	RLU [12]	Compound	Activity [2]	Activity [5]	Activity [7]	Activity (HL60R [8])	Activity [10]	Activity (HL60R [13])	Activity (HL60R [15])	other results
Active	33.38	28.27	6.3	Not Active	4276	O=C1[C@@H]2[C@H]3c4ccccc4[C@H](c4ccccc43)[C@@H]2C(=O)N1CC#CCN1CCN(C(c2ccc(F)cc2)c2ccc(F)cc2)CC1	Non-toxic	Non-toxic	Non-toxic	Active	Non-toxic	Active	–	Ratio [1]: 8.22; Ratio [14]: 5.19
Not Active	64.74	9.59	2.54	Not Active	3429	CN1CCN(CC#CCN2C(=O)[C@@H]3[C@H]4c5ccccc5[C@H](c5ccccc54)[C@@H]3C2=O)CC1	Non-toxic	Non-toxic	Non-toxic	–	Non-toxic	–	Active	Activity (HL60R [21]): inactive; Activity (HL60R [22]): inactive; Activity (HL60R [23]): Active
Not Active	–	–	–	–	–	C#CCN1C(=O)[C@@H]2[C@H]3c4ccccc4[C@H](c4ccccc43)[C@@H]2C1=O	–	–	–	–	–	–	–	–
